# Source: ChEMBL document CHEMBL4043120 (Bioorg Med Chem, 2017)
# Calls of active or inactive are those of the source. The calls are words filed in the database; no cut-off is given here.
# Assays:
# [1] = biological target: T1, Histone-lysine N-methyltransferase EHMT1 (Homo sapiens) (UniProt Q9H9B1); experiment: Inhibition of EHMT1 (unknown origin) at 200 uM preincubated for 5 mins followed by SAM and biotinylated H3K9 peptide addition measured after 120 mins by HTRF assay relative to control
# T1 sequence (whole entry): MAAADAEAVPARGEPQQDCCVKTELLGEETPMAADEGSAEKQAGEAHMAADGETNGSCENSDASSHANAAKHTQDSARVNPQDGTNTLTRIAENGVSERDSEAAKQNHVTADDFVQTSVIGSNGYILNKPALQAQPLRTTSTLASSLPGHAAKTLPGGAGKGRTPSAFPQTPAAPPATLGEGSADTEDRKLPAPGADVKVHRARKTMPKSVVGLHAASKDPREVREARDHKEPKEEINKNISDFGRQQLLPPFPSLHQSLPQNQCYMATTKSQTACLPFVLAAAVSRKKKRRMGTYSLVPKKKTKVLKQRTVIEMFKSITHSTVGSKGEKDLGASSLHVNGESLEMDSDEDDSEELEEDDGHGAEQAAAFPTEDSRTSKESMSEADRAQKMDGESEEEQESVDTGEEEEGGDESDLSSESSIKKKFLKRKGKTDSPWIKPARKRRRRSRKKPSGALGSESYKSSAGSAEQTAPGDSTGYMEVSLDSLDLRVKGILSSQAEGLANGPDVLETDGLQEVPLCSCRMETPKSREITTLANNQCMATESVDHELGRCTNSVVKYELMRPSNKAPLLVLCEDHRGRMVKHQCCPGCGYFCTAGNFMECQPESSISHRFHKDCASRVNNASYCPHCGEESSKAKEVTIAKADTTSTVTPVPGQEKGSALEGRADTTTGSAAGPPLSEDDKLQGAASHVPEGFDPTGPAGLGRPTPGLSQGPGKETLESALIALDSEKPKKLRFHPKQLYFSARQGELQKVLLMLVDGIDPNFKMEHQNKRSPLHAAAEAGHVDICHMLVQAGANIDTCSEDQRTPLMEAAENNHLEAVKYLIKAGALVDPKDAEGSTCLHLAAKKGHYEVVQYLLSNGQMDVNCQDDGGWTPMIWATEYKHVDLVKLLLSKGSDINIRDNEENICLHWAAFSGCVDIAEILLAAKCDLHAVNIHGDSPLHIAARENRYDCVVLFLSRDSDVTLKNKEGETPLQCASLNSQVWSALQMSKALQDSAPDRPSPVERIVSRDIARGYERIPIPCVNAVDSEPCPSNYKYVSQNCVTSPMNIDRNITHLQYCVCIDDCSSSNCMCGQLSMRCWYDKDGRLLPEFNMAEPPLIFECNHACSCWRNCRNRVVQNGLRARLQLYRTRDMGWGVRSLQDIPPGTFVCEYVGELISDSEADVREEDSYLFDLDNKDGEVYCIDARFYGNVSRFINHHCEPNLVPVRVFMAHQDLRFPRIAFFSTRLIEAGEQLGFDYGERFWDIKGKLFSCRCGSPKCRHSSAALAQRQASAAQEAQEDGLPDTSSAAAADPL
# Method in brief: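 Final EHMT1 0.4 nM, biotinylated unmethylated H3(1-21)K9 peptide 150 nM, SAM 6 μM in 50 mM Tris-HCl pH 8.8, 50 mM NaCl, 1 mM DTT, 0.01% Tween-20; samples at 200 μM, 1% DMSO final. Detection by Eu-antibody plus streptavidin-XL665, 60 min. HTRF read: excitation 320 or 340 nm, emission 665/620 nm.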
# [2] = biological target: T2, Histone-lysine N-methyltransferase EHMT2 (Homo sapiens) (UniProt Q96KQ7); experiment: (§1) Inhibition of EHMT2 (unknown origin) preincubated for 15 mins followed by SAM and biotinylated H3K9 peptide addition measured after 30 mins by TR-FRET assay
# T2 sequence (whole entry): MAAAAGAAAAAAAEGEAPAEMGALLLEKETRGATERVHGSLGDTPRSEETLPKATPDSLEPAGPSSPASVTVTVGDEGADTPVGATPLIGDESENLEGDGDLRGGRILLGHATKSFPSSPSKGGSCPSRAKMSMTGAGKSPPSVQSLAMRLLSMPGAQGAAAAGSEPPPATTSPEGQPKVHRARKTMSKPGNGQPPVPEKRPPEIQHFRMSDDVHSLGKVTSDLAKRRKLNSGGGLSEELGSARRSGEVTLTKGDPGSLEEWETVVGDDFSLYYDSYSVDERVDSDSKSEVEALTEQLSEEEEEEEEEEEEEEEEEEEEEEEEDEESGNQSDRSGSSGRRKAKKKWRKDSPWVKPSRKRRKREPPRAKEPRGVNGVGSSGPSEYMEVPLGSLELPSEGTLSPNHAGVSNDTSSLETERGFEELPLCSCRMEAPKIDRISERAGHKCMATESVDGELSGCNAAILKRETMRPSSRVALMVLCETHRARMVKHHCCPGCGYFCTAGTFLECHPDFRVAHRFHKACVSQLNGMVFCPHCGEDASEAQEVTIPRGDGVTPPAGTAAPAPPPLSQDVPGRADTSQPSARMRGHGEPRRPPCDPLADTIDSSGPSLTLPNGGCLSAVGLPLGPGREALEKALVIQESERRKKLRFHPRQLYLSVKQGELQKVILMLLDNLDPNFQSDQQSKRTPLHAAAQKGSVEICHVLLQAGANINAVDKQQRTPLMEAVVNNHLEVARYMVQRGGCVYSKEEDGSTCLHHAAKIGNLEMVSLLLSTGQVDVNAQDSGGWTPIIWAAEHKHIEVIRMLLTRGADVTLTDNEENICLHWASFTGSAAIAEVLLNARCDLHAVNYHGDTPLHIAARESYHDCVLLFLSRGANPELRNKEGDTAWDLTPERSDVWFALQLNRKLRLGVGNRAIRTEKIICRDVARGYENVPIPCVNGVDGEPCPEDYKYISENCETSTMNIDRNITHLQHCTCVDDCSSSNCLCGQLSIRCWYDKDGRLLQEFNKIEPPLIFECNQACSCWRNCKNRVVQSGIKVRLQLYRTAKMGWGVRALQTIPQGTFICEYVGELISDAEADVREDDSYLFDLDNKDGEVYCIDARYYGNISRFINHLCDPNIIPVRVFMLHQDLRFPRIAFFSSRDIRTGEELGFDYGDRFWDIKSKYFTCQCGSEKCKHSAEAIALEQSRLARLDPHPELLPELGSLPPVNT
# [3] = biological target: T2, Histone-lysine N-methyltransferase EHMT2 (Homo sapiens); experiment: Inhibition of EHMT2 (unknown origin) at 400 uM preincubated for 15 mins followed by SAM and biotinylated H3K9 peptide addition measured after 30 mins by TR-FRET assay relative to control
# Method in brief: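 Single-point EHMT2 screen at 400 μM, 1% DMSO. Final 0.6 nM EHMT2, 0.5 µM biotinylated H3(1-21)K9 peptide, 3 µM SAM in 50 mM Tris-HCl pH 9.0, 50 mM NaCl, 1 mM DTT, 0.01% Tween-20. Detection 60 min with final 2 nM Eu-antibody, 50 nM ULight-streptavidin, 0.0001% poly-L-lysine. TR-FRET read at 665/620 nm.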
# [4] = biological target: T3, Histone-lysine N-methyltransferase EHMT1 (Homo sapiens, UniProt Q9H9B1); experiment: (§2) Inhibition of EHMT1 (unknown origin) preincubated for 5 mins followed by SAM and biotinylated H3K9 peptide addition measured after 120 mins by HTRF assay
# T3 sequence (Q9H9B1 whole entry): T1 sequence (whole entry)
# Method in brief: (§3)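 Final 0.4 nM enzyme, 150 nM biotinylated H3(1-21)K9 peptide, 6 μM SAM, pH 8.8 Tris buffer, 1% DMSO. Eu-antibody/SA-XL665 HTRF read at 665/620 nm. Mean±SEM of 3-4 independent experiments in triplicate.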
# [5] = biological target: T1, Histone-lysine N-methyltransferase EHMT1 (Homo sapiens); experiment: as §2; method in brief: as §3
# [6] = biological target: Protein arginine N-methyltransferase 1 (Homo sapiens) (UniProt Q99873); experiment: Inhibition of PRMT1 (unknown origin) at 400 uM preincubated for 5 mins followed by SAM and H4 (1 to 25 residues) peptide addition measured after 1 hr by HTRF assay relative to control
# [7] = biological target: T4, Histone-lysine N-methyltransferase EHMT2 (Homo sapiens, UniProt Q96KQ7); experiment: as §1
# T4 sequence (Q96KQ7 whole entry): T2 sequence (whole entry)
# MDA-MB-231 = experiment: Antiproliferative activity against human MDA-MB-231 cells at 200 uM after 72 hrs by sulforhodamine B assay relative to control; assay type: functional; conditions: MDA-MB-231, 72 h
# HL-60 = experiment: Antiproliferative activity against human HL60 cells at 200 uM after 72 hrs by CCK8 assay relative to control; assay type: functional; conditions: HL-60, 72 h
# [8] = biological target: T3, Histone-lysine N-methyltransferase EHMT1; experiment: Inhibition of EHMT1 (unknown origin)
# Chain of Protein arginine N-methyltransferase 1 (Homo sapiens) (Q99873 whole entry, looked up, the tested form may be a part): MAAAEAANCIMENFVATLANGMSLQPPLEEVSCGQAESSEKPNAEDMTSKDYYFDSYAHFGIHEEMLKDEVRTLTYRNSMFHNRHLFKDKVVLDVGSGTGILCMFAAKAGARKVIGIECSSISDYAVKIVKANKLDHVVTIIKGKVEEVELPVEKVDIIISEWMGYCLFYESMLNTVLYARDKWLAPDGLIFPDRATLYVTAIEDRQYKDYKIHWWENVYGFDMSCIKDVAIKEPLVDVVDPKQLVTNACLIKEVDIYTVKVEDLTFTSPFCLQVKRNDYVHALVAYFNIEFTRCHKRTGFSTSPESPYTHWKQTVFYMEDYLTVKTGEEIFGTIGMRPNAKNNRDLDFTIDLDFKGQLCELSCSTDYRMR
Compound,inhibition [1],inhibition [2],inhibition [3] [%],IC50 [4],inhibition [5],inhibition [6],IC50 ([4]; read-out: IC50) [µM],IC50 [7] [µM],inhibition at 200 µM (MDA-MB-231) [%],inhibition at 200 µM (HL-60) [%],IC50 [8] [µM]
CN(CC1CCCCC1)C[C@H]1O[C@@H](n2cnc3c(N)ncnc32)[C@H](O)[C@@H]1O,inactive,Dose-dependent effect,31.9,Not Active,Dose-dependent effect,,,,,,
Nc1ncnc2c1ncn2[C@@H]1O[C@H](C[C@@H](N)CC2CCCCC2)[C@@H](O)[C@H]1O,72.7%,Dose-dependent effect,43.7,,Dose-dependent effect,inactive,204,,,,
Nc1ncnc2c1ncn2[C@@H]1O[C@H](C[C@@H](N)CC2CC2)[C@@H](O)[C@H]1O,88.9%,Dose-dependent effect,77.6,,Dose-dependent effect,inactive,21.8,39.6,41.4,37.9 to 38.4,
Nc1ncnc2c1ncn2[C@@H]1O[C@H](C[C@H](N)CC2CCCC2)[C@@H](O)[C@H]1O,12.5%,Dose-dependent effect,43.6,,Dose-dependent effect,,,,,,
Nc1ncnc2c1ncn2[C@@H]1O[C@H](C[C@H](N)CCC2CCCCC2)[C@@H](O)[C@H]1O,46.3%,Dose-dependent effect,47.8,,Dose-dependent effect,,,,,,
Nc1ncnc2c1ncn2[C@@H]1O[C@H](C[C@@H](N)CC[C@H](N)C(=O)O)[C@@H](O)[C@H]1O [SINEFUNGIN],100%,Dose-dependent effect,79.5,,Dose-dependent effect,,28.4,,42.8,41,0.1 to 20
CCN(CC1CCCCC1)C[C@H]1O[C@@H](n2cnc3c(N)ncnc32)[C@H](O)[C@@H]1O,24.1%,Dose-dependent effect,39.1,,Dose-dependent effect,,,,,,
Nc1ncnc2c1ncn2[C@@H]1O[C@H](C[C@H](N)CC2CCC2)[C@@H](O)[C@H]1O,53.2%,Dose-dependent effect,44,,Dose-dependent effect,,115,,,,
Nc1ncnc2c1ncn2[C@@H]1O[C@H](C[C@@H](N)CC2CCC2)[C@@H](O)[C@H]1O,69.7%,Dose-dependent effect,58.9,,Dose-dependent effect,inactive,47.7,169,,,
CCCN(CC1CCCCC1)C[C@H]1O[C@@H](n2cnc3c(N)ncnc32)[C@H](O)[C@@H]1O,inactive,Dose-dependent effect,19.8,Not Active,Dose-dependent effect,,,,,,
Nc1ncnc2c1ncn2[C@@H]1O[C@H](C[C@@H](N)CCC2CCCCC2)[C@@H](O)[C@H]1O,40.9%,Dose-dependent effect,42.7,,Dose-dependent effect,,,,,,
Nc1ncnc2c1ncn2[C@@H]1O[C@H](C[C@H](N)CC2CC2)[C@@H](O)[C@H]1O,52.2%,Dose-dependent effect,65.7,,Dose-dependent effect,20%,,67.2,,,
Nc1ncnc2c1ncn2[C@@H]1O[C@H](C[C@H](N)CC2CCCCC2)[C@@H](O)[C@H]1O,58.1%,Dose-dependent effect,45.3,,Dose-dependent effect,inactive,146,,,,
Nc1ncnc2c1ncn2[C@@H]1O[C@H](C[C@@H](N)CC2CCCC2)[C@@H](O)[C@H]1O,75.7%,Dose-dependent effect,55.3,,Dose-dependent effect,inactive,95.1,191,,,
COc1cc2nc(N3CCCN(C)CC3)nc(NC3CCN(Cc4ccccc4)CC3)c2cc1OC,,,,,,,,,87.2,81.8,
